According to ChEMBL document CHEMBL1129547, “Synthesis and biological evaluation of naphthyldesferrithiocin iron chelators” (1996):

Legend:
[1] = The amount of iron absorbed by the treated animals at postdrug dosage of 300(umol/kg) (route per oral)using 40% cremophore as vehical in Cebus monkeys; assay type: functional
In short: (§1)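 Iron-overloaded Cebus monkeys were kept in metabolic cages on a low-iron liquid diet starting 7 days before dosing, fed by body weight with intake monitored, and fasted 24 h before dosing. They were sedated with ketamine (7–10 mg/kg im) plus scopolamine (0.04–0.07 mg/kg im). Urine and feces were collected every 24 h over days 1–3 and iron measured by flame AA. Iron balance = dietary intake − (urinary + fecal iron).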

[2] = The amount of iron absorbed by the untreated over a period of 3 days animals at prodrug dosage of 300(umol/kg) (route sub cutaneous) using 40% cremophore as vehical in Cebus monkeys; assay type: functional
In short: (§2)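 Baseline period in iron-overloaded Cebus monkeys housed in metabolic cages on a low-iron liquid diet begun 7 days before dosing, fed by body weight with intake monitored. Iron intake and output were measured over the 3 days before drug administration (day −2 to day 0). Urine and feces were collected at 24-h intervals and iron determined by flame atomic absorption. Net balance = intake − (urinary + fecal iron).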

[3] = The amount of iron absorbed by the untreated over a period of 3 days animals at prodrug dosage of 300(umol/kg) (route per oral)using 40% cremophore as vehical in Cebus monkeys; assay type: functional; in short: as §2
[4] = The amount of iron absorbed by the treated animals at postdrug dosage of 300(umol/kg) (route sub cutaneous) using 40% cremophore as vehical in Cebus monkeys; assay type: functional; in short: as §1
[5] = The amount of iron absorbed by the untreated over a period of 3 days animals at prodrug dosage of 150(umol/kg) (route per oral)using 40% cremophore as vehical in Cebus monkeys; assay type: functional; in short: as §2
[6] = The amount of iron absorbed by the treated animals at postdrug dosage of 150(umol/kg) (route per oral)using 40% cremophore as vehical in Cebus monkeys; assay type: functional; in short: as §1
[7] = The amount of iron absorbed by the untreated over a period of 3 days animals at prodrug dosage of 150(umol/kg) (route sc)using distill water as vehical; assay type: functional, Cercopithecidae; in short: as §2
[8] = The amount of iron absorbed by the treated animals at postdrug dosage of 150(umol/kg) (route sc)using distill water as vehical; assay type: functional, Cercopithecidae; in short: as §1

SMILES | Postdrug [1] [µg/kg] | Predrug [2] [µg/kg] | Predrug [3] [µg/kg] | Postdrug [4] [µg/kg] | Predrug [5] [µg/kg] | Postdrug [6] [µg/kg] | Predrug [7] [µg/kg] | Postdrug [8] [µg/kg]
O=C(O)[C@H]1CSC(c2cc3ccccc3cc2O)=N1 | -162 | 164 | 25 | 156 |  |  |  | 
O=C(O)[C@@H]1CSC(c2c(O)ccc3ccccc23)=N1 | 63 | 26 | 54 | -9 |  |  |  | 
O=C(O)[C@@H]1CSC(c2cc3ccccc3cc2O)=N1 | 49 | 80 | 118 | 120 |  |  |  | 
O=C(O)[C@H]1CSC(c2c(O)ccc3ccccc23)=N1 | 381 |  | 358 |  |  |  |  | 
C[C@]1(C(=O)O)CSC(c2ncccc2O)=N1 [DESFERRITHIOCIN] |  |  |  |  | 230 | -500 |  | 
CC(=O)N(O)CCCCCNC(=O)CCC(=O)N(O)CCCCCNC(=O)CCC(=O)N(O)CCCCCN [DEFEROXAMINE] |  |  |  |  |  |  | 217 | 245
